VLA-4 inh: inhibition in a human VLA-4 binding assay | 330,000 tested, 0.2% active | AID 2557 | inhibition, % (about 7 µM as worked out from the volumes in the protocol) | P13612 | VLA-4 expressing cells, ligand binding flow cytometry; in the data active = inhibition above about 50%
Platelet DG rel: platelet dense granule release activity | human platelet-rich plasma, SFLLRN dense granule ATP release, luminescence | inhibition, %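 (compounds screened at 7.5 µM in platelet-rich plasma)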 | 300,000 tested, 0.22% active | AID 1663;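 active = mean replicate score, as percent of positive control, at or above 50; inconclusive = mean below 50 but at least one replicate at or above 50; inactive = mean and every replicate below 50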
Myeloid diff MLP: myeloid differentiation induction. 360,000 tested, 1% active. ER-HoxA9 myeloid progenitors, lysozyme-GFP differentiation, flow cytometry. calls only at 10 µM;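 active = normalized GFP-positive differentiation at or above the plate's own cutoff, the solvent-only control mean plus 3 SD; inconclusive = no clear call, values can overlap the other calls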;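 also: cells exposed to compound for four days before flow analysis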
SENP1 FRET inh: SENP1 (human) catalytic domain inhibition. 360,000 tested, 0.21% active. recombinant SENP1 catalytic domain, CyPet-SUMO1-YPet FRET cleavage. Q9P0U3. AID 624204. inhibition, % at 10 µM;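 active = inhibition at least 30% at 10 µM, raw YFP signal under a set limit, fluorescence ratio 0.5 to 1.5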;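 also: 0% = enzyme with DMSO and 100% = no enzyme wells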
Target sequence (Q9P0U3 419-644 limits assumed): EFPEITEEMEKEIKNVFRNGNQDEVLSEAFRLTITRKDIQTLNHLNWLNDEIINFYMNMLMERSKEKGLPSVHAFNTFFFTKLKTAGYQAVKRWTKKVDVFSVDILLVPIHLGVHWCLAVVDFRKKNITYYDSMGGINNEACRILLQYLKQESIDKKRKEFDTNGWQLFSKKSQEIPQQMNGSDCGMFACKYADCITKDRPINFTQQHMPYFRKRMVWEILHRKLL
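Assay system – human recombinant His6-tagged SENP1 catalytic domain enzyme · Input – SENP1 enzyme, 20 pM final · Buffer or medium – Tris pH 8 buffer plus EDTA, NaCl, BME, BSA, NP40, catalase · Schedule – 50 min reaction at room temperature · Technique – FRET read of cyan and yellow fluorescence · Control set – no-enzyme wells low, DMSO-plus-enzyme wells high control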
* = called active by the depositor; i = inactive; u = inconclusive; x = no result shown; + = active, no number. This is a sample that favours compounds with a hit; in the whole collection about 1.5% have one here.

SMILES	VLA-4 inh	Platelet DG rel	Myeloid diff MLP	SENP1 FRET inh
N#Cc1ccc(NC(=O)COC(=O)C2Cc3ccccc3CN2C(=O)c2ccccc2)cc1 (stereo not given)	10	-3	+	3
CC(C)NCC(=O)Nc1c2c(nc3ccccc13)CCC2	-6	4	i	-1
COc1ccccc1-c1ccc(SCc2ccc(C)cc2)nn1	1	15	i	0
CC(C)(CO)NCC(O)COc1ccc2c(c1)CCC2 (stereo not given)	12	51*	i	1
CCCCSc1nc2sc3c(c2c(=O)n1-c1ccccc1)CCN(C)C3	-4	3	i	-23
CCOC(=O)c1c(C)[nH]c(C(=O)OC(C)C(=O)Nc2ccccc2OC)c1C (stereo not given)	3	4	i	-6
COc1ccc(C(=O)Nc2cccnc2)cc1	-7	-5	i	4
COc1ccc2c(c1)C(CC(C)=O)N(c1ccc(-c3cnc(OC)nc3)cc1)C(c1ccsc1)=C2 (stereo not given)	x	x	i	-9
COc1cc(/C=N/NC(=O)c2ccc(COc3ccccc3Cl)o2)cc(Br)c1O	14	0	i	14
NNc1nc2c(-c3cccc(C(F)(F)F)c3)nnn2c2ccccc12	-40	-6	+	-27
COc1ccc(-n2c(C)cc(/C=C3/SC(=S)N(C)C3=O)c2C)cc1	-129	6	+	-27
CC(=O)c1c(N2CCN(C)CC2)[nH]c(-c2ccccc2)nc1=S	-12	u	+	-8
O=C(N/N=C\c1cc(Cl)ccc1O)c1ccc(S(=O)(=O)N2CCCCC2)cc1	-10	8	u	51*
COc1ccc(-c2cc(NC=O)c3ncc(-c4cccc(C(=O)NCCN(C)C)c4)n3c2)c(OC)c1	x	x	+	-1
N=c1c2c(-c3ccccc3)c(-c3ccccc3)n(Cc3ccccc3)c2ncn1CCCn1ccnc1	28	-27	+	-5
Cc1cccn2c(=O)c3cc(C(=O)NCCN4CCOCC4)c(=N)n(CCN4CCOCC4)c3nc12	-1	-16	x	-47
Cc1ccc(-c2cc(-c3ccco3)c3c(N)c(C(=O)NN)oc3n2)cc1	-167	-9	+	-32
CC1CCCC(NC(=O)COC(=O)[C@@H](NC(=O)c2ccccc2Cl)C(C)C)C1C (stereo not given in full)	-2	x	i	1
COc1cc(C(=O)c2nccc3cc(OC)c(OC)cc23)c([N+](=O)[O-])cc1OC	1	-11	i	39*
CCC(C)[C@H](NC(=O)Nc1ccccc1F)C(=O)OC (stereo not given in full)	17	-4	i	-1
CCOc1cc(Br)c(Br)c(C=Nc2ccc(NC(C)=O)cc2)c1O	2	-1	i	41*
CC(C)CC(=O)NC(=S)Nc1ccc(N2CCOCC2)cc1	-4	0	+	1
Cc1cc(Nc2cccc(F)c2)nc(NCc2ccccc2)n1	1	-1	+	-12
COc1ccc(N2CCN(C(=O)c3ccc(Cl)c(S(=O)(=O)N4CCCC4)c3)CC2)cc1	23	0	i	1
COc1cccc(/C=N/Nc2ncccc2[N+](=O)[O-])c1OC	2	82*	i	1
SMILES	VLA-4 inh	Platelet DG rel	Myeloid diff MLP	SENP1 FRET inh
C[C@]12c3[nH]c4ccccc4c3CCN1C(=O)C(CC(=O)NCCCn1ccnc1)C[C@@H]2C(=O)N1CCCCC1 (stereo not given in full)	-17	x	i	2
O=C(c1cc(-c2ccccc2Cl)nc2ccc(Br)cc12)N1CCN(c2ccccn2)CC1	-3	-6	i	3
COC(=O)c1cc(S(=O)(=O)N2CCCCC2)ccc1N1CCOCC1	-1	2	x	-1
c1ccc(OC2CCCCC2N2CCOCC2)cc1 (stereo not given)	x	x	i	2
Cc1ccc(C(C)C)c(OCC(=O)NC2CCN(C)CC2)c1	2	1	i	-1
CCOc1ccc(N(CC(=O)N2CC=C(c3ccccc3)CC2)S(=O)(=O)c2c(C)noc2C)cc1	6	-5	u	-1
Cc1ccc(S(=O)(=O)N2C[C@@H](C)[C@]3(C2)[C@H](O)[C@H](OC(=O)Nc2c(C)noc2C)C[C@H]2C(=O)N(c4ccccc4)C(=O)[C@H]23)cc1	x	x	i	1
Cc1cccc2sc(NC(=O)CCn3cccc3)nc12	-6	3	i	-1
O=C(NC1CCCC1)c1ccc(Cn2c(=O)[nH]c3ccsc3c2=O)cc1	6	-3	i	-2
Cc1ccc(C(=O)NCCN2CCOCC2)c(Cl)c1	16	0	+	-1
COc1ccc(CCN2C(=O)CCC2(C)c2nnnn2Cc2ccccc2)cc1OC (stereo not given)	x	x	i	0
Cc1cccc(N(CC(=O)NC2CCCCC2)C(=O)Cn2nnc(-c3ccc(C)o3)n2)c1	10	20	i	-3
CC(=O)Nc1cc(-c2ccc(F)cc2)cn2c(-c3ccc(F)c(Cl)c3)cnc12	x	x	i	-13
COc1ccc(N/C=C\C(=O)c2ccc3ccccc3c2)cc1	9	-1	i	-42
CC(C)N1CCN(Cc2ccc(-c3ccccc3Cl)o2)CC1CCO (stereo not given)	12	-4	i	-2
CC(C)Nc1nc(NC(C)C)nc(SCCOC(=O)Nc2ccc(Cl)cc2Cl)n1	1	-11	i	0
Cc1nonc1OCCCNc1ccc([N+](=O)[O-])cc1Cl	13	-4	+	-3
CCCCCCc1cc2cc(-c3nnc(-c4ccccc4O)o3)c(=O)oc2cc1O	i	-3	+	-22
N#C/C(=C/c1cccs1)c1ccccn1	1	-5	i	-1
Cc1sc(NC(=O)C2=COCCO2)nc1-c1ccc(Cl)cc1	10	29	i	-1
CCOc1cc(/C=N/NC(=O)N/N=C/c2ccc(O)c(OCC)c2)ccc1O	23	58*	x	x
COc1ccc(C)cc1NC(=O)c1nnn(Cc2cccc(C(F)(F)F)c2)c1N	14	10	+	1
CC1CCN(CC(=O)N(C)c2c(N)n(Cc3ccccc3)c(=O)[nH]c2=O)CC1	x	x	+	-3
COc1ccccc1/C=N\NC(=O)c1ccc(COc2ccc(C)c(C)c2)o1	9	4	+	3
CCN(CC)c1nc2ccccc2nc1C(C#N)C(=O)NCCCOC (stereo not given)	-17	x	+	-22
SMILES	VLA-4 inh	Platelet DG rel	Myeloid diff MLP	SENP1 FRET inh
O=S(=O)(c1ccc(Br)cc1)N1CCN(c2cc(-c3ccccc3)nc3ncnn23)CC1	11	-3	i	1
Cc1noc(C)c1COc1ccc(C(=O)NCCc2ccc(S(N)(=O)=O)cc2)cc1	-2	-40	i	0
CC(=O)c1ccc(OCC(O)CN(C)CCOc2ccc(Br)cc2)cc1 (stereo not given)	7	-9	+	1
COc1ccc(-c2[nH]ncc2CN2CCN(C(=O)c3cccs3)CC2)c(F)c1	26	-1	+	-1
CCOC(=O)C1CCN(S(=O)(=O)c2ccc(OC)c(Cl)c2)CC1	14	-1	i	0
Cn1ccsc1=NC(=O)c1ccc([N+](=O)[O-])o1	10	5	+	0
CC(C)n1nnnc1SCC(=O)NC1CCCC1	5	-8	i	1
CCOc1ccccc1N1CCN(C(=O)/C=C/c2cccc([N+](=O)[O-])c2)CC1	14	2	+	1
CCCc1nnc(NC(=O)C2CCN(C(=O)c3ccco3)CC2)s1	9	5	i	-2
Cc1nn(C)c(C)c1N1C(=O)c2cccc3c(Br)ccc(c23)C1=O	5	x	+	-12

Screens (PubChem BioAssay)
